Measurements from publication PMC5386783 (Nature medicine, 2016).
Values joined by “and” are separate entries in the source; they are usually repeats but may differ in a detail not shown here. Identical values can stand only once.

Experiments:
ZIKV [1] = test: ZIKV NS1 expression; format: cell-based, Zika virus; settings: SNB-19 cells; three strains; dose-dependent
Procedure, shortened: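 SNB-19 cells were treated with titrated test compound 1 h before FSS-13025, PRVABC59 or MR766 (MOI 1) and harvested at 24 h for NS1 western blot. NS1/GAPDH bands were normalised to DMSO. Secreted NS1 in the medium after 24 h was measured by NS1 ELISA kit. n = 3 cultures; one-way ANOVA versus DMSO or the 0 μM group.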

ZIKV [2] = test: Intracellular ZIKV RNA levels; format: cell-based, Zika virus; settings: read-out: IC50, intracellular ZIKV RNA levels
Procedure, shortened: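 SNB-19 cells, astrocytes or hNPCs (~3×10^5/well, 12-well) were treated with test compound 1 h before ZIKV (MOI 0.5–1) and harvested 24–48 h post-infection. Total RNA (500–1000 ng) was reverse-transcribed with random hexamers. SYBR qPCR used ZIKV NS1 primers, with GAPDH as the endogenous control. Fold change was calculated by ΔΔCT, normalised to control cells.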

ZIKV [3] = test: ZIKV production from SNB-19 cells, focus-forming unit assay on Vero cells; format: cell-based, Zika virus; settings: for concentrations suppressing production of infectious ZIKV particles: PRVABC59, MOI = 0.5, 24 hours post infection
ZIKV [4] = test: Time-of-addition experiment in SNB-19 cells; format: cell-based, Zika virus; settings: PRVABC59, MOI = 1, 10 μg/ml anti-AXL antibody, 2 μM Niclosamide, 92 μM PHA-690509
Procedure, shortened: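 SNB-19 cells received test compound or 10 μg/ml anti-AXL antibody either 1 h before or 4 h after PRVABC59 infection (MOI 1). NS1 was detected by western blot, and NS1/GAPDH band intensities were normalised to DMSO. n = 3 cultures; one-way ANOVA versus DMSO.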

astrocytes = test: Astrocyte viability, compound toxicity; format: cell-based; settings: at levels lower than 3 μM
Procedure, shortened: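 Cells were seeded in 96-well plates and, one day later, treated with test compound for 24–48 h without virus. Viability was then read with a CellTiter-Glo luminescent ATP substrate.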

ZIKV [5] = test: ZIKV infection and production in hNPCs and astrocytes; format: cell-based, Zika virus; settings: PRVABC59
Procedure, shortened: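 Astrocytes were treated with test compound 1 h before PRVABC59 (MOI 0.5), fixed 24 h post-infection, and immunostained for ZIKV envelope protein with DAPI. Stained cells were counted. Virus released into culture supernatant was titrated as focus-forming units on Vero cells.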

[6] = ref WHO http://apps.who.int/medicinedocs/en/d/Jh2922e/3.1.3.html; cited from earlier work
hNPC [7] = test: hNPC proliferation after ZIKV infection with compound treatment; format: cell-based, human; settings: ZIKV-infected hNPCs
hNPC [8] = test: hNPC proliferation in brain organoids, compound alone without ZIKV; format: cell-based, human; settings: PHA-690509 1 μM, Seliciclib 5 μM
[9] = system: ZIKV-induced caspase-3 activity; test: Caspase-3/7 activity assay in ZIKV-infected SNB-19 cells; format: cell-based; settings: Homo sapiens, SNB-19, read-out: IC50, caspase activity
Procedure, shortened: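 SNB-19 cells (250/well, PDL-coated 1536-well) were grown 16 h at 37 °C/5% CO2, given pin-transferred test compound for 30 min, then ZIKV at 2 FFU/cell for 6 h. Caspase-Glo 3/7 reagent was added for 30 min at room temperature and luminescence read. Uninfected cells were 0% and infected cells 100%. Confirmation used 11-point 1:3 dilutions, n = 3, and IC50 came from curve fits.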

SNB-19 cells = test: ATP content cell viability assay in ZIKV-infected SNB-19 cells; format: cell-based; settings: Homo sapiens, SNB-19, read-out: IC50, cell viability
forebrain-specific hNPCs = format: cell-based, human
Procedure, shortened: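 Forebrain hNPCs were derived from iPSCs via embryoid bodies, rosettes and neurospheres. Monolayers were exposed to ZIKV FSS-13025 (MOI 0.04–0.08) ± test compound and immunostained 72 h later for ZIKV envelope, cleaved caspase-3 and DAPI; %Cas3+/DAPI cells, mean ± s.e.m., n = 3 cultures, one-way ANOVA. C1–2 iPSC forebrain organoids: exposed on day 18 for 24 h, fresh medium 9 more days, then fixed and immunostained.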

[10] = oral delivery, BID, × 4 days; cited from earlier work
activated caspases = settings: cited from earlier work
[11] = cited from earlier work
ZIKV [12] = test: ZIKV production from iPSC-derived human astrocytes, FFU assay; format: cell-based, Zika virus; settings: read-out: IC50, ZIKV production upon infection of human astrocytes; PRVABC59

What does the source list for `O=C(Nc1ccc([N+](=O)[O-])cc1Cl)c1cc(Cl)ccc1O` [Niclosamide]?
inhibition of ZIKV as measured by NS1 expression (ZIKV [1]): inhibited all three strains of ZIKV; IC50 (ZIKV [2]; Zika virus): 370 nM; concentrations suppressing production of infectious ZIKV particles (ZIKV [3]): sub-micromolar concentrations; inhibition of ZIKV infection by time of addition (ZIKV [4]): effectively inhibited ZIKV infection when added either 1 hour before or 4 hours after virus inoculation; toxicity, astrocyte viability (astrocytes): minimal toxicity; ZIKV infection and production in hNPCs and astrocytes (ZIKV [5]): inhibited ZIKV infection and production; mutagenic, teratogenic or embryotoxic potential [6]: not been shown to be mutagenic, teratogenic or embryotoxic

With `CC(C)c1nn(-c2c(Cl)cccc2Cl)c2nc(Cc3ccc(OCCO)cc3)[nH]c(=O)c12` [RGB-286147] as the compound, how does the IC50 (ZIKV [3]; read-out: IC50, ZIKV production) read?
The IC50 was 27 nM.

What does the source list for `CC[C@H](CO)Nc1nc(NCc2ccccc2)c2ncn(C(C)C)c2n1` [Seliciclib]?
rescue of ZIKV-induced reduction in hNPC proliferation (hNPC [7]): partially rescued; effect of treatment alone on hNPC proliferation in brain organoids (hNPC [8]): minimal effect

Which results are given for `C[C@H](NC(=O)C(=O)Nc1ccccc1C(C)(C)C)C(=O)N[C@@H](CC(=O)O)C(=O)COc1c(F)c(F)cc(F)c1F` [Emricasan]?
IC50 [9]: 130 to 900 nM; IC50 (SNB-19 cells): 130 to 900 nM; suppression of ZIKV replication (ZIKV antigen) (forebrain-specific hNPCs; 2D and 3D cultures): does not suppress ZIKV replication; number of active (cleaved) caspase-3-expressing forebrain-specific hNPCs (forebrain-specific hNPCs; infected by FSS13025, monolayer and 3D organoid cultures): reduced; maximum concentration in human blood [10]: 2.36 μg/ml and 4.15 μM; overall concentration in human blood [10]: 1.90 μg/ml and 3.35 μM; activity against activated caspases in vitro (activated caspases): sub-to nano-molar activity; tolerability in human trials [11]: well tolerated in human trials without significant adverse events

With `CC(=O)Nc1ccc([C@H](C)C(=O)Nc2ncc(C(C)C)s2)cc1` [PHA-690509] as the compound, how does the “inhibition of ZIKV as measured by NS1 expression” value (ZIKV [1]) read?
The value was “inhibited all three strains of ZIKV”.

And the IC50 (ZIKV [2])?
The IC50 was 1720 nM.

What about the “concentrations suppressing production of infectious ZIKV particles” value (ZIKV [3]) of the same compound?
Its value is “sub-micromolar concentrations”.

What about the “inhibition of ZIKV infection by time of addition” value (ZIKV [4]) of the same compound?
The value was “effectively inhibited ZIKV infection when added either 1 hour before or 4 hours after virus inoculation”.

What about the IC50 (ZIKV [12]) of the same compound?
Its IC50 is roughly 200 nM.

And the “toxicity, astrocyte viability” value (astrocytes)?
The value was “minimal toxicity”.

And the “rescue of ZIKV-induced reduction in hNPC proliferation” value (hNPC [7])?
The value was “partially rescued”.

And the “ZIKV infection and production in hNPCs and astrocytes” value (ZIKV [5])?
Its value is “inhibited ZIKV infection and production”.
